Drawing on PubChem BioAssay, this text covers GFP response vs DMSO, GFP response relative to DMSO and GFP response, % of DMSO for 14 compounds.

Assay [1] in a line: hit retest on RPL19A-GFP reporter strain – cell-based, S. cerevisiae, flow cytometry, cherry picks, mother/daughter gates, confirmation (AID 2270;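 active = GFP response below 50% of the DMSO control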). To be noted: 3 h, at 10 µM, stronger effect = lower value, 100 = same GFP as DMSO wells. A general note: Flow cytometry measures light scatter and fluorescence of single cells or particles in a stream.
Assay [2] can be described thus: yeast TOR pathway reporter LAP4-GFP change – cell-based, cherry picks, flow cytometry, mother/daughter gates, confirmation (AID 2271;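 active = GFP response above 150% of the DMSO control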;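 also: ratio of sample to DMSO plate mean so 100% equals DMSO level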). Conditions: S. cerevisiae LAP4-GFP strain, 3 h, at 10 µM, stronger effect = higher value, 100 means same as DMSO control. The essentials:
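System – GFP-fusion yeast strain · Amount – 0.2 OD600 cells · Buffer or medium – SC growth medium · Dosing – single test-compound dose, 10 µM final · Schedule – 3 h treatment at 30 °C with rotation · Detection – GFP by flow cytometry · Read-out – per-gate (all, mother, daughter) GFP response vs DMSO · Benchmarks – positive rapamycin (400 ng/mL), negative DMSO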

Assay [3] is described as follows: TOR pathway reporter MEP2-GFP, retest of hits – S. cerevisiae, flow cytometry GFP, cherry picks, confirmation (AID 2272;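 active = GFP response above 150% of the DMSO control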;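 also: ratio of well signal to plate DMSO mean so 100% equals DMSO level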). Conditions: S. cerevisiae MEP2-GFP strain, 3 h, at 10 µM, stronger effect = higher value.
Assay [4] is described as follows: yeast AGP1-GFP fluorescence change, single-dose – cell-based, flow cytometry, S. cerevisiae, cherry picks, confirmation (AID 2273).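 Also: median GFP channel fluorescence over the whole cell population gate.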 Conditions: S. cerevisiae AGP1-GFP strain, 3 h, at 10 µM.
Assay [5] can be described thus: TOR pathway CIT2 reporter hit retest – S. cerevisiae, GFP fusion, cherry picks, mother/daughter gates, confirmation (AID 2274). Conditions: S. cerevisiae CIT2-GFP strain, flow cytometry, 3 h, at 10 µM, stronger effect = higher value.
Setting [6] is: measured here: daughter cell gate.
Setting [7] is: measured here: mother cell gate.
[8] abbreviates: measured here: daughter cell gate response.
[9] abbreviates: measured here: mother cell gate response.

SMILES strings stand for the structures. Activity calls are given as the source filed them.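 The calls were made as follows, unless noted: active = GFP response above 150% of the DMSO level; inconclusive = fewer than 70 events counted for a yeast strain; inactive = the rest.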

Regarding `Cc1nnc(NC(=O)c2csc3c2CCC(C)C3)s1` (centres undefined), the GFP response vs DMSO was 91.5% (inactive) in assay [1], 87.2% in assay [1] (setting [6]), 93.3% in assay [1] (setting [7]) and 93.5% (inactive) in assay [3]. Moreover, the GFP response relative to DMSO in assay [2] was 117% (inactive); in assay [2] (setting [8]), 110%; in assay [2] (setting [9]), 124%. The GFP response, % of DMSO is 93% (inactive) in assay [4], 78.2% (inactive) in assay [5], 76.8% in assay [5] (setting [6]) and 77.3% in assay [5] (setting [7]).

Regarding `Cc1cccc(N2C(=O)C(Cl)=C(Nc3c(C)n(C)n(-c4ccccc4)c3=O)C2=O)c1C`, the GFP response vs DMSO in assay [1] was 102% (inactive); in assay [1] (setting [6]), 102%; in assay [1] (setting [7]) it was 103%; in assay [3], 104% (inactive). Also, the figures for the GFP response relative to DMSO in assay [2], in assay [2] (setting [8]) and in assay [2] (setting [9]) were 103% (inactive), 104% and 104%, respectively. The GFP response, % of DMSO in assay [4] was 103% (inactive); in assay [5], 99.3% (inactive); in assay [5] (setting [6]), 100%; in assay [5] (setting [7]), 98%.

Regarding `O=S(=O)(/N=C(\Sc1ccc(Cl)cc1)c1ccccc1)c1ccccc1`, the GFP response vs DMSO was 93.1% (inactive) in assay [1], 94.4% in assay [1] (setting [6]), 90.2% in assay [1] (setting [7]) and 99.3% (inactive) in assay [3]. The GFP response relative to DMSO in assay [2] is 182% (active); in assay [2] (setting [8]), 145%; in assay [2] (setting [9]), 178%. Besides, the GFP response, % of DMSO in assay [4] is 101% (inactive); in assay [5] it was 90.3% (inactive); in assay [5] (setting [6]) it was 92.3%; in assay [5] (setting [7]), 83.7%.

Take `COc1ccc(/C=N/Nc2nc(-c3cccnc3)nc3ccccc23)c(OC)c1`: the GFP response vs DMSO in assay [1] is 98% (inactive); in assay [1] (setting [6]) it was 97.6%; in assay [1] (setting [7]) it was 98.2%; in assay [3], 111% (inactive). Further, the GFP response relative to DMSO is 96.7% (inactive) in assay [2], 94.4% in assay [2] (setting [8]) and 98.3% in assay [2] (setting [9]). In addition, the GFP response, % of DMSO in assay [4] is 96.8% (inactive); in assay [5], 108% (inactive); in assay [5] (setting [6]), 112%; in assay [5] (setting [7]), 107%.

On to `COc1cc(/C=C2/C(=O)ON=C2c2ccccc2)ccc1O`, for which the GFP response vs DMSO was 105% (inactive) in assay [1], 108% in assay [1] (setting [6]), 100% in assay [1] (setting [7]) and 121% (inactive) in assay [3]. In addition, the GFP response relative to DMSO in assay [2] is 105% (inactive); in assay [2] (setting [8]) it was 108%; in assay [2] (setting [9]) it was 102%. Also, the GFP response, % of DMSO in assay [4] is 107% (inactive); in assay [5] it was 125% (inactive); in assay [5] (setting [6]), 132%; in assay [5] (setting [7]) it was 112%.

Regarding `CCOc1ccc(CNC(=O)CCC(=O)N2Cc3cccc(OC)c3Oc3ncccc32)cc1`, the GFP response vs DMSO in assay [1] is 98.2% (inactive); in assay [1] (setting [6]), 98.6%; in assay [1] (setting [7]) it was 99.8%; in assay [3], 100% (inactive). In addition, the figures for the GFP response relative to DMSO in assay [2], in assay [2] (setting [8]) and in assay [2] (setting [9]) were 97.9% (inactive), 99.2% and 96.1%, respectively. In addition, the GFP response, % of DMSO in assay [4] is 96.6% (inactive); in assay [5], 101% (inactive); in assay [5] (setting [6]), 101%; in assay [5] (setting [7]) it was 99.7%.

Regarding `O=S(=O)(Nc1cccc(-c2ccc(N3CCCCCC3)nn2)c1)c1ccccc1F`, the GFP response vs DMSO in assay [1] is 101% (inactive); in assay [1] (setting [6]) it was 99.3%; in assay [1] (setting [7]), 101%; in assay [3] it was 99% (inactive). The results for the GFP response relative to DMSO in assay [2], in assay [2] (setting [8]) and in assay [2] (setting [9]) were 95.7% (inactive), 95.9% and 95.2%, respectively. The GFP response, % of DMSO in assay [4] is 107% (inactive); in assay [5] it was 100% (inactive); in assay [5] (setting [6]) it was 101%; in assay [5] (setting [7]) it was 101%.

On to `COc1ccc(-c2nc(-c3ccccc3OC)no2)cc1OC`, for which the GFP response vs DMSO in assay [1] is 100% (inactive); in assay [1] (setting [6]), 98.8%; in assay [1] (setting [7]), 98.6%; in assay [3], 105% (inactive). Further, the GFP response relative to DMSO in assay [2] was 102% (inactive); in assay [2] (setting [8]), 99.1%; in assay [2] (setting [9]) it was 104%. Also, the GFP response, % of DMSO is 91.8% (inactive) in assay [4], 94.4% (inactive) in assay [5], 95.6% in assay [5] (setting [6]) and 93.2% in assay [5] (setting [7]).

Take `Cc1ccc(S(=O)(=O)N(Cc2ccc(F)cc2)Cc2ccco2)cc1`: the GFP response vs DMSO in assay [1] is 97.6% (inactive); in assay [1] (setting [6]) it was 96.7%; in assay [1] (setting [7]), 97.7%; in assay [3] it was 103% (inactive). Moreover, the values for the GFP response relative to DMSO in assay [2], in assay [2] (setting [8]) and in assay [2] (setting [9]) were 102% (inactive), 105% and 104%, respectively. For the same compound, the GFP response, % of DMSO was 97.9% (inactive) in assay [4], 97.2% (inactive) in assay [5], 99.3% in assay [5] (setting [6]) and 98.2% in assay [5] (setting [7]).

`Cc1ccccc1OCC(=O)NNC(=S)NC(=O)c1ccco1`: the GFP response vs DMSO was 122% (inactive) in assay [1], 111% in assay [1] (setting [6]), 118% in assay [1] (setting [7]) and 129% (inactive) in assay [3]. Moreover, the GFP response relative to DMSO was 147% (inactive) in assay [2], 135% in assay [2] (setting [8]) and 137% in assay [2] (setting [9]). Moreover, the GFP response, % of DMSO in assay [4] is 110% (inactive); in assay [5], 125% (inactive); in assay [5] (setting [6]), 122%; in assay [5] (setting [7]), 112%.

On to `O=C(CN1CCCC1)Nc1cc(C(F)(F)F)cc(C(F)(F)F)c1`, for which the GFP response vs DMSO was 101% (inactive) in assay [1], 110% in assay [1] (setting [6]), 100% in assay [1] (setting [7]) and 68.3% (inactive) in assay [3]. Further, the figures for the GFP response relative to DMSO in assay [2], in assay [2] (setting [8]) and in assay [2] (setting [9]) were 98.9% (inactive), 102% and 98.4%, respectively. Besides, the GFP response, % of DMSO in assay [4] is 102% (inactive); in assay [5], 98.6% (inactive); in assay [5] (setting [6]) it was 99.3%; in assay [5] (setting [7]), 97.1%.

As to `CN=C(NC)SC1CC(=O)N(c2ccccc2)C1=O` (centres undefined), the GFP response vs DMSO in assay [1] is 99.3% (inactive); in assay [1] (setting [6]), 97.8%; in assay [1] (setting [7]) it was 102%; in assay [3] it was 97.8% (inactive). Also, the GFP response relative to DMSO is 99.8% (inactive) in assay [2], 98.7% in assay [2] (setting [8]) and 103% in assay [2] (setting [9]). In addition, the GFP response, % of DMSO in assay [4] is 93.5% (inactive); in assay [5], 92.6% (inactive); in assay [5] (setting [6]), 93.2%; in assay [5] (setting [7]), 91.2%.

Consider `COc1ccc(N2CCN(C(=O)c3ccc(OCC4CCCO4)cc3)CC2)cc1` (centres undefined), for which the GFP response vs DMSO in assay [1] is 99.2% (inactive); in assay [1] (setting [6]), 98.8%; in assay [1] (setting [7]), 98.3%; in assay [3], 99% (inactive). For the same compound, the figures for the GFP response relative to DMSO in assay [2], in assay [2] (setting [8]) and in assay [2] (setting [9]) were 99.5% (inactive), 101% and 98.4%, respectively. For the same compound, the GFP response, % of DMSO is 99.8% (inactive) in assay [4], 100% (inactive) in assay [5], 101% in assay [5] (setting [6]) and 99.3% in assay [5] (setting [7]).

For `O=C(/C(=C/c1ccccc1)n1cncn1)c1ccc(Cl)cc1Cl`, the GFP response vs DMSO in assay [1] is 96% (inactive); in assay [1] (setting [6]), 92.7%; in assay [1] (setting [7]) it was 93.5%; in assay [3], 98.8% (inactive). In addition, the GFP response relative to DMSO was 149% (inactive) in assay [2], 125% in assay [2] (setting [8]) and 162% in assay [2] (setting [9]). The GFP response, % of DMSO in assay [4] was 106% (inactive); in assay [5], 86% (inactive); in assay [5] (setting [6]), 85.7%; in assay [5] (setting [7]), 79.8%.
